Measurements from ChEMBL document CHEMBL1770122, “Synthesis, antibacterial and antimycobacterial activities of some new 4-aryl/heteroaryl-2,6-dimethyl-3,5-bis-N-(aryl)-carbamoyl-1,4-dihydropyridines” (2011).
≈ marks a conversion by molar mass, not a printed value.

Test system: Mycobacterium tuberculosis
Assay: Antimicrobial activity against multidrug-resistant Mycobacterium tuberculosis C110/09 after 4 weeks
Type: functional
Conditions: C110/09, 672 h
Outline: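 L-J proportion method against an MDR clinical isolate resistant to rifampicin, pyrazinamide and isoniazid. Drug in 64, 128 and 256 µg mL-1 dilutions in LJ medium slants, set overnight. Inoculated with 4 mg mL-1 suspension by 3 mm loop, 37 °C, 4 weeks. MIC is the lowest concentration fully inhibiting growth, by CFU versus controls (medium, inoculated, DMSO). Three independent determinations.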

| Compound | MIC [µg/mL] |
| --- | --- |
| NC(=O)c1cnccn1 [PYRAZINAMIDE] | 128 (≈ 1040 µM) |
| CC1=C(C(=O)Nc2ccc(C)cc2)C(c2ccccn2)C(C(=O)Nc2ccc(C)cc2)=C(C)N1 | > 256 |
| CCc1ccc(C2C(C(=O)Nc3ccccc3)=C(C)NC(C)=C2C(=O)Nc2ccccc2)cc1 | > 256 |
| CC1=C(C(=O)Nc2ccccc2C)C(c2ccccn2)C(C(=O)Nc2ccccc2C)=C(C)N1 | 256 (≈ 566 µM) |
| CC1=C(C(=O)Nc2ccc(C)cc2)C(c2ccc[nH]2)C(C(=O)Nc2ccc(C)cc2)=C(C)N1 | 128 (≈ 291 µM) |
